In the library only some 1.9% were active in any assay of this set; here they are far more common.
DDE Tn6 FP inh – inhibitors of Tn6 peptide binding to human fibrin DD(E); Fibrin DD(E) TRITC-Tn6 fluorescence polarization displacement; AID 720509; inhibition, % at 8.3 µM; P02675; 370,000 tested, 0.21% active;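 active = inhibition above a per-campaign cutoff: mean of compounds within control limits plus 3 SD, cut at about 15% in these data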;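 note: 0% = median of all compound wells on the plate and 100% = blocking peptide control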
LEDGF integ inh – blocks HIV-1 LEDGF/p75-dependent DNA integration; 370,000 tested, 0.64% active; inhibition, % at 3.7 µM; TR-FRET IN-LEDGF/p75 DNA integration, Eu/Cy5;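 active = inhibition above the screen-wide mean plus 3 SD, cut at about 13% in these data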;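 note: signal is the Cy5 over europium emission ratio at 671 and 618 nm; 0% = plate median of compound wells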
Tn7 DDE FP – DD(E)-Tn7 binding inhibition, primary FP screen | P02675 | FP displacement of FITC-Tn7 peptide from fibrin DD(E); 0% = median of compound wells per plate | inhibition, % at 8.3 µM | 370,000 tested, 0.13% active;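 active = inhibition above the mean of compounds falling within the control limits plus 3 SD of them, cut at about 14% in these data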;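 note: 0% = plate median of compound wells and 100% = 10 µM Aha-Tn7 peptide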
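Measure: % inhibition scaled between sample-field median and high-control FP; Test system: human fibrin DD(E); Quantity: 2 µM final DD(E) protein; Doses: one dose, 8.3 µM nominal; Schedule: compound with protein 10 min, then 3 h after probe, room temperature; Detection: fluorescence polarization; Medium: Tris buffer with calcium and detergent, pH 7.8.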
TDP2 inh – TDP2 (human) inhibition, absorbance primary screen. O95551. recombinant TDP2, T5PNP hydrolysis, p-nitrophenol absorbance 415 nm. inhibition, % at 12.8 µM. 370,000 tested, 0.34% active;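 active = inhibition above the mean of all tested compounds plus 3 SD, set per campaign, cut at about 25% in these data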;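 note: 0% = DMSO with enzyme and 100% = buffer with substrate but no TDP2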
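System: recombinant human TDP2 / Amount: 120 nM TDP2 per well / Also added: 5 mM T5PNP chromogenic substrate / Doses: 12.8 µM single point, 1% DMSO / Incubation: 2 h at 37 °C / Detection: p-Nitrophenol epi absorbance / Evaluation: % inhibition relative to enzyme-containing and enzyme-free wells / Repeats: singlicate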
UHRF1 MBD2 ctr – UHRF1 methyl-DNA binding inhibition | Q96T88 | UHRF1 binding to methylated oligo, TR-FRET | inhibition, % at 4.4 µM | 370,000 tested, 0.75% active | AID 687016; in the data active = inhibition above about 21%;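 note: UHRF1 SRA domain binding a hemimethylated CpG hairpin DNA probe; 0% = median of test compound wells and 100% = reference inhibitor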
MBD2 inh – MBD2-methylated oligo binding inhibition. Q9UBB5. TR-FRET, MBD2 binding to methylated oligonucleotide. 370,000 tested, 0.31% active. inhibition, % at 4.4 µM; in the data active = inhibition above about 13%
Target sequence (Q9UBB5 whole entry, looked up): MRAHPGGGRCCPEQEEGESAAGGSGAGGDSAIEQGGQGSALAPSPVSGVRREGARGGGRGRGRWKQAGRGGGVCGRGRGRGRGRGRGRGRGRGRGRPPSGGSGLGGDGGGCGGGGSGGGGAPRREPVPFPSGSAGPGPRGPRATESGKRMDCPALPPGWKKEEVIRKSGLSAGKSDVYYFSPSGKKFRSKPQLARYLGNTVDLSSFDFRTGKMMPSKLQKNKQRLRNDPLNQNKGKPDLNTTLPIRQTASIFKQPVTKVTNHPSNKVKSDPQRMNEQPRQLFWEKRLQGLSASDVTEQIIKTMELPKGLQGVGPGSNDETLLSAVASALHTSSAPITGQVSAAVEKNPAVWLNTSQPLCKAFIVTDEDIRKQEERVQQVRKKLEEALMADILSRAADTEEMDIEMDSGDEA
TDP2 confirm – human TDP2 inhibition, confirmation; shares compounds with TDP2 inh; recombinant human TDP2, absorbance read-out; inhibition, % at 12.8 µM; 1,100 tested, 22% active; in the data active = inhibition above about 25%;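 note: 0% = vehicle with enzyme and 100% = no enzyme buffer only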
* = called active by the depositor; x = no result shown.

SMILES	DDE Tn6 FP inh	LEDGF integ inh	Tn7 DDE FP	TDP2 inh	UHRF1 MBD2 ctr	MBD2 inh	TDP2 confirm
COc1cc(C2C3=C(COC3=O)Oc3cc4c(cc32)OCO4)cc(OC)c1OC (centres undefined)	0	-2	-3	12	0	2	x
O=C(O)c1cccc(NC2=C(N3CCOCC3)C(=O)c3ccccc3C2=O)c1	9	1	1	37*	2	-4	51*
Cc1[nH][nH]c(=O)c1C(c1ccc(-c2ccc(F)cc2)o1)c1c(C)[nH][nH]c1=O	-4	25*	-8	60*	13	-6	20
C[C@H]1CN(C(=O)OC(C)(C)C)CCN1c1ccc(N2CC[C@H](O)C2)c(C#N)c1	1	6	-2	4	-6	-1	x
COCCCNc1cc(C)nc2ccccc12	3	-6	7	-8	0	-5	x
Cc1ccc(NC(=O)CSCc2cc(=O)n3ccsc3n2)c(C)c1	8	0	-1	33*	-2	-3	6
CCOc1ccc(NC(=O)CN2C(=O)COc3ccccc32)cc1	-4	2	-5	9	-2	4	x
Cc1c(NS(=O)(=O)c2ccccc2)c(=O)n(-c2ccccc2)n1C	1	4	-4	-4	0	-3	x
COc1cc(C(CC(=O)Nc2ncccc2C)N2Cc3ccccc3C2=O)cc(OC)c1OC (centres undefined)	2	1	8	26*	-3	4	-3
COc1ccc(/C=N/N2CCN(c3ccccc3OC)CC2)cc1OC	-4	0	-4	8	-1	-2	x
CCOC(=O)[C@@]12CCCC3=C1N(CCC3)C(=O)[C@H]2CC(=O)NCc1ccc(OC)c(OC)c1	0	3	-7	6	0	-3	x
CCc1ccc(NC(=O)Nc2cc(C(=O)NCC3CCCO3)ccc2N2CC3CC(C2)c2cccc(=O)n2C3)cc1 (centres undefined)	12	3	11	25*	-2	-2	2
CCc1ccc(NC(=S)Nc2cccc3cnccc23)cc1	-2	6	-9	38*	-1	-9	6
CCCS(=O)(=O)n1nc(-c2ccc(OC)cc2)cc1N	3	-2	-2	12	-2	-1	x
O=C(Nc1ccc(OC(F)(F)F)cc1)Nc1nc2ncccn2c1-c1ccc(C(F)(F)F)cc1	-6	5	-4	-2	-3	4	x
CCOC(=O)C(=O)C1=CN(Cc2ccccc2)C=C(C#N)C1	-9	-1	-1	27*	-6	-1	11
COC(=O)[C@]1(CC(C)C)NC=C(C(=O)c2ccccc2)[C@@H]1c1cccc(C(F)(F)F)c1	1	-1	1	4	-1	0	x
CCCCc1c(-c2ccccc2OC)ncn1C(C)c1ccc(Cl)cc1 (centres undefined)	-9	1	3	-2	-2	-4	x
O=C1C(=Cc2cn(-c3ccccc3)nc2-c2ccc(OCc3ccc(Cl)cc3)cc2)SC(=S)N1CCS(=O)(=O)O	-10	-1	-3	-5	-2	-1	x
CCOP(=O)(c1ccccc1)C(O)c1ccc(F)cc1 (centres undefined)	9	-1	2	-8	-1	2	x
Cc1ccc(S(=O)(=O)N(C)CC(=O)Nc2cccc(C)n2)cc1	2	-1	8	80*	-1	0	7
Cc1[nH]n(-c2ccccc2)c(=O)c1/C=N/N(C)c1ccccc1	-4	5	-7	42*	-3	-9	9
C[C@H]1C2CC(OC(=O)NCc3ccc(Cl)cc3)C(C2)[C@H]2CCCCN21 (some centres undefined)	-2	1	7	-4	0	-5	x
c1ccc2[nH]c(COCc3nc4ccccc4[nH]3)nc2c1	-13	-1	0	1	1	4	x

From PubChem
